Results taken from ChEMBL document CHEMBL2434899, “Peripherally selective diphenyl purine antagonist of the CB1 receptor” (J Med Chem, 2013).
Each block holds one compound with its values, some of them ahead of it. Activity calls are given as the source filed them.

Key:
Cannabinoid receptor 1 [1] = biological target: T1, Cannabinoid receptor 1 (Homo sapiens, UniProt P21554); experiment: Antagonist activity at human CB1 receptor expressed in CHO-K1 cells by intracellular Ca2+ mobilization assay in presence of CP55940; type: functional, cell-based
In short: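 CHO-K1 cells co-expressing human CB1 and Gαq16; intracellular calcium flux read with fluorescent dye on a 96-well plate reader. Rightward shift of the CP55940 concentration-response curve gives Ke = [ligand]/(DR−1), DR being the CP55940 EC50 ratio with versus without test agent. Averages of 3–6 measurements.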

Cannabinoid receptor 2 = Cannabinoid receptor 2 (Homo sapiens, UniProt P34972); experiment: Displacement of [3H]CP55940 from CB2 receptor (unknown origin) expressed in CHO-K1 cells; type: cell-based
Homo sapiens = organism: Homo sapiens; experiment: Selectivity ratio of Ki for CB2 receptor (unknown origin) to Ki for human CB1 receptor
Cannabinoid receptor 1 [2] = biological target: T1, Cannabinoid receptor 1; experiment: Displacement of [3H]CP55940 from human CB1 receptor expressed in CHO-K1 cells; type: cell-based
Mus musculus [3] = experiment: Reversal of delta9-THC-mediated suppression of spontaneous activity in ICR mouse at 10 mg/kg, po administered 30 mins prior to delta9-THC challenge measured after 5 mins; type: functional, organism-based; design: dose 10 mg/kg
In short: (§1)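 ICR mice were gavaged with vehicle or 10 mg/kg, then injected i.v. in the tail vein 30 min later with vehicle or 30 mg/kg Δ9-THC. After 5 min each mouse was placed in an activity chamber for 10 min; horizontal movement was counted as total infrared photobeam interruptions. 5–6 mice per group; factorial ANOVA with Tukey post hoc.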

[4] = Drug uptake in brain of Sprague-Dawley rat at 10 mg/kg, po after 2 hrs by LC-MS analysis; type: ADME, organism-based; design: dose 10 mg/kg, route oral; conditions: read-out: Drug uptake
In short: (§2)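 Male Sprague Dawley rats, 9 weeks old, given 10 mg/kg orally by gavage in corn oil; 3 rats per time point. Un-perfused brain and plasma taken at 1, 2, 4, 8 and 24 h. Plasma, or brain homogenized in ethanol:water, was precipitated with acetonitrile, centrifuged 9000 g for 5 min and analysed by LC-MS/MS (MRM, C18 column).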

Mus musculus [5] = experiment: Antagonist activity at CB1 receptor in ICR mouse assessed as suppression of spontaneous activity at 10 mg/kg, po after 30 mins; type: functional, organism-based; design: dose 10 mg/kg; in short: as §1
[6] = Drug uptake in brain of Sprague-Dawley rat at 10 mg/kg, po after 8 hrs by LC-MS analysis; type: ADME, organism-based; design: dose 10 mg/kg, route oral; conditions: read-out: Drug uptake; in short: as §2
Nucleic Acid [7] = experiment: Ratio of drug uptake from brain to plasma in Sprague-Dawley rat at 10 mg/kg, po after 2 hrs by LC-MS analysis; type: ADME, organism-based; design: dose 10 mg/kg, route oral; in short: as §2
Mus musculus [8] = experiment: Reversal of delta9-THC-mediated suppression of hypothermia in ICR mouse assessed as rectal temperature at 10 mg/kg, po administered 30 mins prior to delta9-THC challenge measured after 30 mins relative to control; type: functional, organism-based; design: dose 10 mg/kg
In short: (§3)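 Adult ICR mice given vehicle or 10 mg/kg oral gavage, then vehicle or 30 mg/kg Δ9-THC i.v. by tail vein 30 min later. Rectal temperature was taken before injection and at 30 min after it, reported as change (°C). At 40 min, time motionless on an elevated ring over 5 min was recorded as % immobility. 5–6 mice per group; factorial ANOVA with Tukey post hoc.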

[9] = Plasma concentration in Sprague-Dawley rat at 10 mg/kg, po after 8 hrs by LC-MS analysis; type: ADME, organism-based; design: dose 10 mg/kg, route oral; in short: as §2
Nucleic Acid [10] = experiment: Ratio of drug uptake from brain to plasma in Sprague-Dawley rat at 10 mg/kg, po after 24 hrs by LC-MS analysis; type: ADME, organism-based; design: dose 10 mg/kg, route oral; in short: as §2
[11] = Plasma concentration in Sprague-Dawley rat at 10 mg/kg, po after 24 hrs by LC-MS analysis; type: ADME, organism-based; design: dose 10 mg/kg, route oral; in short: as §2
[12] = Plasma concentration in Sprague-Dawley rat at 10 mg/kg, po after 1 hr by LC-MS analysis; type: ADME, organism-based; design: dose 10 mg/kg, route oral; in short: as §2
Mus musculus [13] = experiment: Reversal of delta9-THC-mediated suppression of catelepsy in ICR mouse at 10 mg/kg, po administered 30 mins prior to delta9-THC challenge measured after 40 mins; type: functional, organism-based; design: dose 10 mg/kg; in short: as §3
Mus musculus [14] = experiment: Antagonist activity at CB1 receptor in ICR mouse assessed as latency period at 10 mg/kg, po after 30 mins by warm water tail withdrawal assay; type: functional, organism-based; design: dose 10 mg/kg
In short: (§4)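 ICR mice had baseline tail-withdrawal latency measured in a 55 °C water bath, then received oral vehicle or 10 mg/kg by gavage, followed 30 min later by i.v. vehicle or 30 mg/kg Δ9-THC. Latency was retested 20 min post-injection with a 10 s cutoff, expressed as %MPE = [(test−control)/(10−control)]×100. 5–6 mice per group; factorial ANOVA with Tukey post hoc.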

Mus musculus [15] = experiment: Antagonist activity at CB1 receptor in ICR mouse assessed as rectal temperature at 10 mg/kg, po after 30 mins relative to control; type: functional, organism-based; design: dose 10 mg/kg; in short: as §3
Nucleic Acid [16] = experiment: Ratio of drug uptake from brain to plasma in Sprague-Dawley rat at 10 mg/kg, po after 8 hrs by LC-MS analysis; type: ADME, organism-based; design: dose 10 mg/kg, route oral; in short: as §2
[17] = Plasma concentration in Sprague-Dawley rat at 10 mg/kg, po after 4 hrs by LC-MS analysis; type: ADME, organism-based; design: dose 10 mg/kg, route oral; in short: as §2
[18] = Drug uptake in brain of Sprague-Dawley rat at 10 mg/kg, po after 1 hr by LC-MS analysis; type: ADME, organism-based; design: dose 10 mg/kg, route oral; conditions: read-out: Drug uptake; in short: as §2
[19] = Drug uptake in brain of Sprague-Dawley rat at 10 mg/kg, po after 4 hrs by LC-MS analysis; type: ADME, organism-based; design: dose 10 mg/kg, route oral; conditions: read-out: Drug uptake; in short: as §2
Mus musculus [20] = experiment: Antagonist activity at CB1 receptor in ICR mouse assessed as catelepsy at 10 mg/kg, po after 30 mins; type: functional, organism-based; design: dose 10 mg/kg; in short: as §3
[21] = Plasma concentration in Sprague-Dawley rat at 10 mg/kg, po after 2 hrs by LC-MS analysis; type: ADME, organism-based; design: dose 10 mg/kg, route oral; in short: as §2
[22] = Drug uptake in brain of Sprague-Dawley rat at 10 mg/kg, po after 24 hrs by LC-MS analysis; type: ADME, organism-based; design: dose 10 mg/kg, route oral; conditions: read-out: Drug uptake; in short: as §2
Nucleic Acid [23] = experiment: Ratio of drug uptake from brain to plasma in Sprague-Dawley rat at 10 mg/kg, po after 1 hr by LC-MS analysis; type: ADME, organism-based; design: dose 10 mg/kg, route oral; in short: as §2
Nucleic Acid [24] = experiment: Ratio of drug uptake from brain to plasma in Sprague-Dawley rat at 10 mg/kg, po after 4 hrs by LC-MS analysis; type: ADME, organism-based; design: dose 10 mg/kg, route oral; in short: as §2
Mus musculus [25] = experiment: Reversal of delta9-THC-mediated suppression of antinociceptive activity in ICR mouse assessed as latency period at 10 mg/kg, po administered 30 mins prior to delta9-THC challenge measured after 20 mins by warm water tail withdrawal assay; type: functional, organism-based; design: dose 10 mg/kg; in short: as §4

Sequence of Cannabinoid receptor 2 (P34972 whole entry): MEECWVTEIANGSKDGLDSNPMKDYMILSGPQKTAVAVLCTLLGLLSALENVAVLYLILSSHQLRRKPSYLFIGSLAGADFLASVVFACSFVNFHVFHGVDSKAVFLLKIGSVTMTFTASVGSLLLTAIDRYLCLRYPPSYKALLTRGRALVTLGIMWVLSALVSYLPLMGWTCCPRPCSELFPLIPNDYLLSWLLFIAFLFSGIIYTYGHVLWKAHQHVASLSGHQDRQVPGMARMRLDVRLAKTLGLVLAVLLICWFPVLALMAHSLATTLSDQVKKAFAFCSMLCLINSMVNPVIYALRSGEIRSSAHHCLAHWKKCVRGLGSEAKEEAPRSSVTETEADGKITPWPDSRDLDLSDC
T1 sequence (P21554 whole entry): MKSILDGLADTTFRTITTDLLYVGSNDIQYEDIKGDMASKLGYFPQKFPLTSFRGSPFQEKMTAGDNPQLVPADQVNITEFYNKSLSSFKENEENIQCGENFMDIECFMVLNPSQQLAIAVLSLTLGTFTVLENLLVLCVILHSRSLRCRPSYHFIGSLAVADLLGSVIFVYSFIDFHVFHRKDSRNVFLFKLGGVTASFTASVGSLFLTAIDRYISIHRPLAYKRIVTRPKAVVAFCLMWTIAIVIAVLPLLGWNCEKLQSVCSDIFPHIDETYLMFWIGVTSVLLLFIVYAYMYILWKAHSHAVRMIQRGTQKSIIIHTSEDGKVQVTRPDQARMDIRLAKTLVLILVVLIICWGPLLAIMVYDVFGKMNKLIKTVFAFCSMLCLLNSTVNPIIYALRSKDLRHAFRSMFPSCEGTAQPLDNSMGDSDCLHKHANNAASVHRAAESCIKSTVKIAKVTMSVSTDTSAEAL

Structure (SMILES): O=C(CC1CCCCC1)NC1CCN(c2ncnc3c2nc(-c2ccccc2Cl)n3-c2ccc(Cl)cc2)CC1
Ki (Cannabinoid receptor 2): 2360 nM
Ke (Cannabinoid receptor 1 [1]): 2.1 nM
Ki (Cannabinoid receptor 1 [2]): 1.93 nM

Structure (SMILES): NS(=O)(=O)NC1CCN(c2ncnc3c2nc(-c2ccccc2Cl)n3-c2ccc(Cl)cc2)CC1
Ke (Cannabinoid receptor 1 [1]): 2770 nM

Structure (SMILES): O=C(NC1CCN(c2ncnc3c2nc(-c2ccccc2Cl)n3-c2ccc(Cl)cc2)CC1)Oc1ccccc1
Ki (Cannabinoid receptor 2): 10600 nM
Ki (Cannabinoid receptor 1 [2]): 2.55 nM

Structure (SMILES): CC(C)CCC(=O)NC1CCN(c2ncnc3c2nc(-c2ccccc2Cl)n3-c2ccc(Cl)cc2)CC1
Ki (Cannabinoid receptor 2): 215 nM
Ke (Cannabinoid receptor 1 [1]): 7.4 nM
Ratio Ki (Homo sapiens): 81
Ki (Cannabinoid receptor 1 [2]): 2.67 nM

Structure (SMILES): O=S(=O)(NC1CCN(c2ncnc3c2nc(-c2ccccc2Cl)n3-c2ccc(Cl)cc2)CC1)C(F)(F)F
Ki (Cannabinoid receptor 2): 4500 nM
Ke (Cannabinoid receptor 1 [1]): 1.05 nM
Ratio Ki (Homo sapiens): 738
Ki (Cannabinoid receptor 1 [2]): 6.1 nM

Structure (SMILES): CCCCC(=O)NC1CCN(c2ncnc3c2nc(-c2ccccc2Cl)n3-c2ccc(Cl)cc2)CC1
Activity (Mus musculus [3]): inactive
Ki (Cannabinoid receptor 2): 1050 nM
concentration at 2 h [4]: 71.5 ng/mL
Activity (Mus musculus [5]): inactive
concentration at 8 h [6]: 62.5 ng/mL
BPR (Nucleic Acid [7]): 0.04
Activity (Mus musculus [8]): inactive
concentration at 8 h [9]: 1960 ng/mL
BPR (Nucleic Acid [10]): 0.01
concentration at 24 h [11]: 438 ng/mL
concentration at 1 h [12]: 730 ng/mL
Activity (Mus musculus [13]): inactive
Activity (Mus musculus [14]): inactive
Activity (Mus musculus [15]): inactive
BPR (Nucleic Acid [16]): 0.03
concentration at 4 h [17]: 1560 ng/mL
concentration at 1 h [18]: 24.3 ng/mL
Ke (Cannabinoid receptor 1 [1]): 4.9 nM
concentration at 4 h [19]: 103 ng/mL
Ratio Ki (Homo sapiens): 54
Activity (Mus musculus [20]): inactive
concentration at 2 h [21]: 1750 ng/mL
Ki (Cannabinoid receptor 1 [2]): 19.5 nM
concentration at 24 h [22]: 5.35 ng/mL
BPR (Nucleic Acid [23]): 0.03
BPR (Nucleic Acid [24]): 0.07
Activity (Mus musculus [25]): inactive

More lines, now with the values ahead:

Ke (Cannabinoid receptor 1 [1]): 17 nM
Structure (SMILES): COC(=O)NC1CCN(c2ncnc3c2nc(-c2ccccc2Cl)n3-c2ccc(Cl)cc2)CC1

Ke (Cannabinoid receptor 1 [1]): 140 nM
Structure (SMILES): CN(C)CC(=O)NC1CCN(c2ncnc3c2nc(-c2ccccc2Cl)n3-c2ccc(Cl)cc2)CC1

Ki (Cannabinoid receptor 2): 60.2 nM
Ke (Cannabinoid receptor 1 [1]): 0.89 nM
Ratio Ki (Homo sapiens): 39
Ki (Cannabinoid receptor 1 [2]): 1.54 nM
Structure (SMILES): O=C(NC1CCN(c2ncnc3c2nc(-c2ccccc2Cl)n3-c2ccc(Cl)cc2)CC1)C1CCCC1

Ki (Cannabinoid receptor 2): 89.5 nM
Ke (Cannabinoid receptor 1 [1]): 5.4 nM
Ratio Ki (Homo sapiens): 22
Ki (Cannabinoid receptor 1 [2]): 4.01 nM
Structure (SMILES): CC(C)CC(=O)NC1CCN(c2ncnc3c2nc(-c2ccccc2Cl)n3-c2ccc(Cl)cc2)CC1

Ke (Cannabinoid receptor 1 [1]): 789 nM
Structure (SMILES): O=C(CCN1CCCCC1)NC1CCN(c2ncnc3c2nc(-c2ccccc2Cl)n3-c2ccc(Cl)cc2)CC1

Ki (Cannabinoid receptor 2): 569 nM
Ke (Cannabinoid receptor 1 [1]): 2.9 nM
Ratio Ki (Homo sapiens): 282
Ki (Cannabinoid receptor 1 [2]): 2.02 nM
Structure (SMILES): O=C(CC1CCCC1)NC1CCN(c2ncnc3c2nc(-c2ccccc2Cl)n3-c2ccc(Cl)cc2)CC1

Ki (Cannabinoid receptor 2): 835 nM
Ke (Cannabinoid receptor 1 [1]): 3.3 nM
Ratio Ki (Homo sapiens): 249
Ki (Cannabinoid receptor 1 [2]): 3.35 nM
Structure (SMILES): O=C(NC1CCN(c2ncnc3c2nc(-c2ccccc2Cl)n3-c2ccc(Cl)cc2)CC1)C1CCCCC1

Ki (Cannabinoid receptor 2): 426 nM
Ke (Cannabinoid receptor 1 [1]): 2.3 nM
Ratio Ki (Homo sapiens): 119
Ki (Cannabinoid receptor 1 [2]): 3.57 nM
Structure (SMILES): CCOC(=O)NC1CCN(c2ncnc3c2nc(-c2ccccc2Cl)n3-c2ccc(Cl)cc2)CC1
